# Bioassay records (PubChem)
# Compounds with a hit are over-represented: about 5.1% of the library has one in this group of screens.
# STAT1 inh – reduces IFN-gamma driven STAT1 reporter signal. NIH 3T3 STAT1-luciferase reporter, luminescence. inhibition, % at 5.5 µM. 200,000 compounds, 0.35% hits. AID 920;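 active = inhibition above a set limit, the mean inhibition across all tested compounds plus 3 SD, cut at about 34% in these data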
# NF-kB expr up – NF-kB expression increase, human neuronal cells; NF-kB reporter expression; active compounds read high; fold change at 12.5 µM; 190,000 compounds, 1.6% hits; AID 1239; in the data active = fold change above about 3.3
# STAT1 activator – activators of IFN-gamma induced STAT1 signaling; NIH 3T3 STAT1-luciferase reporter, luminescence; 100% = IFN-gamma alone, no compound; activation (% of control), % at 5.5 µM; 200,000 compounds, 2.6% hits; AID 932;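 active = activation above the screen-wide mean activation plus 3 SD, cut at about 130% in these data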
# APP 5'UTR act – activates APP 5'UTR luciferase reporter. SH-SY5Y APP 5'UTR luciferase reporter, luminescence; zero percent = DMSO vehicle wells. activation, % at 2 µM. 190,000 compounds, 1% hits;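 active = activation above a set limit, based on mean plus 3 SD of controls, cut at about 140% in these data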
# STAT3 inh – inhibitors of IL-6 induced STAT3 signaling; 190,000 compounds, 0.89% hits; U3A cells, IL-6 STAT3-luciferase reporter, luminescence; host cell line lacks STAT1; inhibition, % at 5.5 µM;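 active = inhibition above the mean inhibition across all screened compounds plus 3 SD, cut at about 44% in these data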
# STAT3 activator – STAT3 signaling activation | U3A cells, IL-6 STAT3-luciferase reporter, luminescence; 100% = signal with IL-6 EC80 alone | 190,000 compounds, 0.91% hits | activation (% of control), % at 5.6 µM;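 active = activation above the screen-wide mean of compound activation plus 3 SD, cut at about 130% in these data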
#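 Material: STAT1-lacking human U3A cells, STAT3 luciferase reporter | Benchmarks: IL-6-only wells as 100% reference | Probe or stimulus: IL-6 (33 ng/mL) | Timing: Compound 1 h, then IL-6 6 h at 37 °C | Detection: Luminescence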
# A number is an active result; i = inactive; nt = no result shown.
SMILES,STAT1 inh,NF-kB expr up,STAT1 activator,APP 5'UTR act,STAT3 inh,STAT3 activator
O=S(=O)(c1ccc(S(=O)(=O)N(Cc2cccs2)CC2CCCO2)cc1)N1CCCCC1 (configuration not stated),i,i,129.0,i,i,i
CCCCOCCCNC(=O)c1ccc(OC)cc1,i,i,i,i,i,i
CCN(CC)C(=O)C(Sc1ccccc1)c1ccccc1 (configuration not stated),i,i,i,i,i,i
CC(=O)Oc1ccc(Cl)cc1/C=C/c1cc(OC(C)=O)c2ccccc2n1,i,i,i,i,i,i
CC1(C)CC(=O)c2cnc(N3CCN(c4ccccc4)CC3)nc2C1,i,i,i,i,i,i
O=C(CCC1CCCC1)Nc1nnc(-c2ccc3c(c2)OCO3)s1,i,i,i,i,i,i
Cc1ccc(-c2nn(-c3ccccc3)cc2C=C2C(=O)CC(C)(C)CC2=O)cc1,i,i,i,i,i,i
Cc1ccc(C(C)C)c(OCC(=O)Nc2ccc(N3CCN(S(C)(=O)=O)CC3)cc2)c1,i,i,i,i,i,133.3
O=C(Nc1ccccc1F)Nc1ccccc1OC(F)F,i,i,i,i,i,i
Cc1nc2ccccn2c1C(=O)/C=C/c1ccc(F)cc1,i,3.44,128.7,i,i,i
COc1ccc(-c2cc(C(=O)NCc3cn(C)nc3C)c3ccccc3n2)cc1OC,i,i,i,i,i,i
O=C(Nc1ccc(Cl)cc1Cl)NC1CCCC1,i,i,i,i,i,i
COc1ccc(C2=NCN(c3ccc(C)cc3)C(=S)N2)cc1,i,i,i,i,i,i
CCCc1cc(C(=O)Nc2ccccc2C(=O)OC)no1,i,i,i,i,i,i
c1ccc(-c2noc(-c3cccc4ccccc34)n2)cc1,i,6.1,142,i,i,192
COc1c(O)ccc(/C=C(\C#N)c2nc3ccccc3[nH]2)c1[N+](=O)[O-],i,i,134.3,i,i,i
COc1ccc(C(=O)Nc2cnc3ccccn3c2=O)cc1,i,i,139.5,i,i,i
Cc1noc(C)c1CCC(=O)N1CCCC(CCC(=O)NCc2ccc(F)c(F)c2)C1 (configuration not stated),i,i,i,i,i,i
Cc1cccc(N(CC(O)CON=C2c3ccccc3-c3ccccc32)S(C)(=O)=O)c1 (configuration not stated),i,i,i,i,i,i
Cc1ccc(/C=N/n2c(C)nc3ccccc3c2=O)s1,i,i,i,i,i,i
CC(C)(C)c1nnc(NC(=O)c2cccs2)s1,i,3.43,134.2,i,i,i
COc1ccccc1Nc1ccncc1[N+](=O)[O-],i,i,i,i,i,i
Cc1nc(/C(N)=N/OC(=O)Cc2ccccc2)no1,i,i,i,i,i,i
Cc1ccc(OCCOCCN(C)C)c(Cl)c1,i,i,i,i,i,i
Cc1ccc(-c2nc(-c3ccccc3)no2)c(Cl)c1,69,i,i,166,101,i
SMILES,STAT1 inh,NF-kB expr up,STAT1 activator,APP 5'UTR act,STAT3 inh,STAT3 activator
COc1ccc(C2=NC(c3ccccc3)CO2)cc1 (configuration not stated),i,i,142.8,i,i,i
Fc1cccc(/C=N/Nc2ncnc3nc[nH]c23)c1,i,i,138,i,i,i
CC1CCCC(C)N1C(=S)SCC(=O)O (configuration not stated),i,i,i,i,i,i
COc1ccccc1C1CC(c2cccs2)=Nc2ccccc2S1 (configuration not stated),i,i,i,146.0,i,133.1
Nc1ccccc1NC(=O)c1ccccc1,i,3.93,i,i,i,i
COc1ccc(C2=Nc3cccc4cccc(c34)N2)cc1,i,i,i,i,i,135
N/C(=N\OC(=O)c1ccc(Br)cc1)c1ccncc1,i,i,143,i,i,i
O=[N+]([O-])c1ccc(/C=N/N/C(=N/c2ccccn2)c2ccccn2)cc1,i,i,135,i,i,i
NC(=O)c1ccsc1NC(=O)c1ccc2c(c1)CCCC2,i,8.2,139,180,i,i
CCc1cc2cc(C)cc(C)c2[nH]c1=S,i,i,i,i,i,i
CC(=O)c1c(C)[nH]c(C(=O)N(C)C(c2ccccc2)c2ccccc2)c1C,i,i,i,i,i,i
Brc1ccc(NCc2cccc3ccccc23)nc1,i,i,i,i,i,i
CCCC(=O)c1ccc(N2CCCCC2)c(F)c1,i,i,130,i,i,i
Cc1ccc(NCc2nc3ccccc3n2CCOc2ccccc2)cc1,i,i,i,i,i,i
CC1CCCN(c2ccc(C(=O)NCc3ccccc3)cn2)C1 (configuration not stated),i,i,137,i,i,i
CCc1cc(C(=O)N2CCCC(CCC(=O)NCc3cccc(OC)c3)C2)no1 (configuration not stated),i,i,i,i,i,i
Cc1ccc(N2C(=O)c3ccc(N)cc3C2=O)cc1,i,3.46,148.9,i,i,i
O=C1c2ccccc2-c2nnc(-c3ccc(O)cc3)cc21,48.1,i,i,i,71.9,i
O=C(Nc1nnc(-c2ccco2)s1)C1CCCCC1,i,i,144.3,i,i,i
CCc1nc(Sc2nnnn2-c2ccccc2)c2c3c(sc2n1)CCCC3,i,8,i,i,i,i
c1ccc(CSc2ccc(-c3ccccn3)nn2)nc1,i,i,133.1,i,i,i
Cc1ccc(OC(C)C(=O)N=Nc2c(O)[nH]c3ccc([N+](=O)[O-])cc23)cc1 (configuration not stated),i,i,i,i,i,i
O=C1c2ccccc2C(=O)N1CCc1c[nH]c2ccc(O)cc12,i,i,132,i,i,i
CN(C)/C=C/C(=O)c1cnc(-c2ccccc2Cl)s1,i,3.52,139.2,i,i,i
O=C1c2ccccc2NC(c2ccccc2Cl)N1N=C1CCCCCC1 (configuration not stated),i,i,139,i,i,i
SMILES,STAT1 inh,NF-kB expr up,STAT1 activator,APP 5'UTR act,STAT3 inh,STAT3 activator
Clc1ccccc1CSc1cc2c(nn1)-c1ccccc1CC2,i,3.7,i,i,i,i
Clc1nc(CN2CCCCC2)nc2sc3c(c12)CCCC3,i,3.6,i,i,i,i
Cc1cc(C)cc(NC(=O)c2ccc(CSc3nnc(C)s3)cc2)c1,i,i,i,i,i,i
CC(Sc1nc2ccccc2[nH]1)C(=O)O (configuration not stated),i,i,i,i,i,i
Brc1ccc(-c2cnc(-c3cccs3)o2)cc1,i,i,143,i,i,i
CN1C[C@@H]2C[C@@H](c3cccn3-c3nccs3)N3CCC[C@@]23C1=O,i,i,i,i,i,i
CCOc1ccc(C(=O)N2CCCC2)cc1,i,i,i,i,i,i
Clc1ccc(-c2ccc(SCc3ccccn3)nn2)cc1,i,i,144.8,i,i,i
Cc1ccc(-c2csc(NC(=S)NC(=O)c3cccs3)n2)cc1,i,i,i,i,i,i
O=C(Nc1nnc(Cc2ccccc2)s1)c1cccs1,i,i,i,i,i,i
CC(=O)N1CCC2(CC1)C/C(=N\NC(=S)Nc1ccc(C)cc1)c1cc(O)ccc1O2,i,i,i,i,i,i
Nc1cccc(C(=O)OCC(=O)Nc2cccc3c2C(=O)c2ccccc2C3=O)c1,i,i,i,i,i,i
